Measured values as given in ChEMBL document CHEMBL2034980, “N⁴-Phenyl-substituted 2-acetylpyridine thiosemicarbazones: cytotoxicity against human tumor cells, structure-activity relationship studies and investigation on the mechanism of action” (Bioorg Med Chem, 2012).
Calls of active or inactive are those of the source. The rule behind the calls is not given here.

Experiments:
[1] = (§1) Cytotoxicity against human U87 cells expressing wild-type p53 after 48 hrs by MTT assay; format: functional, cell-based, U-87MG ATCC; conditions: U-87 MG, read-out: IC50
Outline: (§2)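 MTT assay. Cells were grown in DMEM with 10% FBS and penicillin/streptomycin at 37 °C under 5% CO2, seeded at 1–2×10^3 cells/well and treated 12 h later with 1×10^-12 to 1×10^-5 M ([…] from DMSO stock, final DMSO <0.5%) for 48 h. MTT was added at 0.5 mg mL⁻¹, formazan dissolved in DMSO and read at 570 nm. IC50 is the concentration giving 50% cytotoxicity. Quadruplicates, ≥3 independent experiments.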

U-87MG ATCC [2] = assay: as §1; format: functional, cell-based; outline: as §2
U-87MG ATCC [3] = assay: Induction of apoptosis in human U87 cells assessed as chromatin condensation at 1 uM after 48 hrs by acridine orange/ethidium bromide staining-based microscopy; format: functional, cell-based
Outline: (§3)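 After 48 h at 1 μM, cells were incubated for 15 min in serum-free medium containing 1 μg mL⁻¹ acridine orange and 1 μg mL⁻¹ ethidium bromide. The medium was removed and cells imaged by inverted fluorescence microscopy (530–650 nm). Green/orange nuclear patterns and acidic cytoplasmic vacuoles were scored.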

T98G [4] = assay: Induction of apoptosis in human T98G cells assessed as chromatin condensation at 1 uM after 48 hrs by DAPI staining; format: functional, cell-based
Outline: (§4)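 Cells were treated at 1 μM for 48 h, washed in PBS and fixed in 70% methanol for 30 min at room temperature. They were stained with 0.4 μg mL⁻¹ DAPI for 1 h in the dark, and nuclear condensation and fragmentation were scored by fluorescence microscopy (385–410 nm).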

T98G [5] = assay: Induction of apoptosis in human T98G cells assessed as irregularities in cellular shape at 1 uM after 48 hrs by DAPI staining; format: functional, cell-based
U-87MG ATCC [6] = assay: Induction of apoptosis in human U87 cells assessed as DNA fragmentation at 1 uM after 48 hrs by DAPI staining; format: functional, cell-based; outline: as §4
T98G [7] = assay: Induction of apoptosis in human T98G cells assessed as membrane blebbing at 1 uM after 48 hrs […]; format: functional, cell-based
MCF7 [8] = assay: Induction of apoptosis in human MCF7 cells assessed as appearance of autophagolysosomes at 1 uM after 48 hrs by acridine orange/ethidium bromide staining-based microscopy; format: functional, cell-based; outline: as §3
U-87MG ATCC [9] = assay: Induction of apoptosis in human U87 cells assessed as membrane blebbing at 1 uM after 48 hrs by DAPI staining; format: functional, cell-based
T98G [10] = assay: Induction of apoptosis in human T98G cells assessed as cell shrinkage at 1 uM after 48 hrs by DAPI staining; format: functional, cell-based
MCF7 [11] = assay: Induction of apoptosis in human MCF7 cells assessed as chromatin condensation at 1 uM after 48 hrs by acridine orange/ethidium bromide staining-based microscopy; format: functional, cell-based; outline: as §3
T98G [12] = assay: Induction of apoptosis in human T98G cells assessed as chromatin condensation at 1 uM after 48 hrs by acridine orange/ethidium bromide staining-based microscopy; format: functional, cell-based; outline: as §3
MCF7 [13] = assay: Induction of apoptosis in human MCF7 cells assessed as DNA fragmentation at 1 uM after 48 hrs by DAPI staining; format: functional, cell-based; outline: as §4
U-87MG ATCC [14] = assay: Induction of apoptosis in human U87 cells assessed as cell shrinkage at 1 uM after 48 hrs by DAPI staining; format: functional, cell-based
U-87MG ATCC [15] = assay: Induction of apoptosis in human U87 cells assessed as chromatin condensation at 1 uM after 48 hrs by DAPI staining; format: functional, cell-based; outline: as §4
U-87MG ATCC [16] = assay: Induction of apoptosis in human U87 cells assessed as irregularities in cellular shape at 1 uM after 48 hrs by DAPI staining; format: functional, cell-based
MCF7 [17] = assay: Induction of apoptosis in human MCF7 cells assessed as cell shrinkage at 1 uM after 48 hrs by DAPI staining; format: functional, cell-based
T98G [18] = assay: Cytotoxicity against human T98G cells expressing mutant p53 after 48 hrs by MTT assay; format: functional, cell-based; conditions: for IC50: read-out: IC50; outline: as §2
MCF7 [19] = assay: Cytotoxicity against human MCF7 cells after 48 hrs by MTT assay; format: functional, cell-based; conditions: for IC50: MCF7, 48 h, read-out: IC50; outline: as §2
MCF7 [20] = assay: Induction of apoptosis in human MCF7 cells assessed as membrane blebbing at 1 uM after 48 hrs by DAPI staining; format: functional, cell-based
T98G [21] = assay: Induction of apoptosis in human T98G cells assessed as DNA fragmentation at 1 uM after 48 hrs by DAPI staining; format: functional, cell-based; outline: as §4
MCF7 [22] = assay: Induction of apoptosis in human MCF7 cells assessed as irregularities in cellular shape at 1 uM after 48 hrs by DAPI staining; format: functional, cell-based
MCF7 [23] = assay: Induction of apoptosis in human MCF7 cells assessed as chromatin condensation at 1 uM after 48 hrs by DAPI staining; format: functional, cell-based; outline: as §4
[24] = Haemolytic activity in human RBC after 1 hr by photometry; format: ADME, cell-based; conditions: Erythrocyte
Outline: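 Human EDTA blood was spun at 700xg for 10 min and the erythrocytes washed three times in cold PBS pH 7.4, then resuspended in it. Cells were incubated with varying compound concentrations for 1 h at 37 °C with shaking. After centrifugation, released haemoglobin was read at 540 nm to give the IC50. Mean ± SD, n = 4.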

U-87MG ATCC [25] = assay: Induction of apoptosis in human U87 cells assessed as appearance of autophagolysosomes at 1 uM after 48 hrs by acridine orange/ethidium bromide staining-based microscopy; format: functional, cell-based; outline: as §3
T98G [26] = assay: Induction of apoptosis in human T98G cells assessed as appearance of autophagolysosomes at 1 uM after 48 hrs by acridine orange/ethidium bromide staining-based microscopy; format: functional, cell-based; outline: as §3

SMILES | IC50 [1] [nM] | Activity (U-87MG ATCC [2]) | Activity (U-87MG ATCC [3]) | Activity (T98G [4]) | Activity (T98G [5]) | Activity (U-87MG ATCC [6]) | Activity (T98G [7]) | Activity (MCF7 [8]) | Activity (U-87MG ATCC [9]) | Activity (T98G [10]) | Activity (MCF7 [11]) | Activity (T98G [12]) | Activity (MCF7 [13]) | Activity (U-87MG ATCC [14]) | Activity (U-87MG ATCC [15]) | Activity (U-87MG ATCC [16]) | Activity (MCF7 [17]) | Activity (T98G [18]) | IC50 (T98G [18]) [nM] | Activity (MCF7 [19]) | also measured
CC(=NNC(=S)Nc1cccc(Cl)c1)c1ccccn1 (mixture of isomers) | 31 | Dose-dependent effect | Active | Active | Active | Active | Active | Active | Active | Active | Active | Active | Active | Active | Active | Active | Active | Dose-dependent effect | 1 | Dose-dependent effect | IC50 (MCF7 [19]): 24 nM; Activity (MCF7 [20]): Active; Activity (T98G [21]): Active; Activity (MCF7 [22]): Active; Activity (MCF7 [23]): Active; IC50 [24]: > 10000 nM; Activity (U-87MG ATCC [25]): Active; Activity (T98G [26]): Active
CC(=NNC(=S)Nc1ccc(F)cc1)c1ccccn1 (mixture of isomers) | 10 | Dose-dependent effect | Active | Active | Active | Active | Active | Active | Active | Active | Active | Active | Active | Active | Active | Active | Active | Dose-dependent effect | 17 | Dose-dependent effect | IC50 (MCF7 [19]): 1.2 nM; Activity (MCF7 [20]): Active; Activity (T98G [21]): Active; Activity (MCF7 [22]): Active; Activity (MCF7 [23]): Active; IC50 [24]: > 10000 nM; Activity (U-87MG ATCC [25]): Active; Activity (T98G [26]): Active
CC(=NNC(=S)Nc1ccccc1I)c1ccccn1 (mixture of isomers) | 6.1 | Dose-dependent effect | Active | Active | Active | Active | Active | Active | Active | Active | Active | Active | Active | Active | Active | Active | Active | Dose-dependent effect | 8.1 | Dose-dependent effect | IC50 (MCF7 [19]): 4.1 nM; Activity (MCF7 [20]): Active; Activity (T98G [21]): Active; Activity (MCF7 [22]): Active; Activity (MCF7 [23]): Active; IC50 [24]: > 10000 nM; Activity (U-87MG ATCC [25]): Active; Activity (T98G [26]): Active
CC(=NNC(S)=Nc1ccccc1Cl)c1ccccn1 (mixture of isomers) | 2.6 | Dose-dependent effect | Active | Active | Active | Active | Active | Active | Active | Active | Active | Active | Active | Active | Active | Active | Active | Dose-dependent effect | 1.1 | Dose-dependent effect | IC50 (MCF7 [19]): 0.16 nM; Activity (MCF7 [20]): Active; Activity (T98G [21]): Active; Activity (MCF7 [22]): Active; Activity (MCF7 [23]): Active; IC50 [24]: > 10000 nM; Activity (U-87MG ATCC [25]): Active; Activity (T98G [26]): Active
